Results reported in ChEMBL document CHEMBL2176997, “Salicylanilide inhibitors of Toxoplasma gondii” (J Med Chem, 2012).
Converted amounts (≈) assume the structure as drawn. The source made the active and inactive calls. The calls are words filed in the database; no cut-off is given here.

What was measured:
[1] = system: Toxoplasma gondii; test: Antiapicomplexan activity against Toxoplasma gondii RH tachyzoites infected in HFF cells assessed as [3H]-uracil incorporation after 24 hrs by scintillation luminescence counter; type: functional
Method in brief: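 Confluent HFF monolayers in IMDM-C (10% FBS) infected with 3,500 needle-released tachyzoites per well. Compounds from 10 mM DMSO stocks, diluted in medium (final DMSO ≤0.1%), were added 1 h after infection, with 0.1% DMSO as vehicle control. [3H]-uracil (25 µL of 0.1 mCi/mL) was added 24 h before harvest onto glass-fibre filters and counted by scintillation. Cultures were kept at 33°C or 37°C, 5% CO2.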

[2] = system: Toxoplasma gondii; test: Antiapicomplexan activity against Toxoplasma gondii THdhxgTRP tachyzoites harboring insertional mutation assessed as growth inhibition after 6 weeks; type: functional, organism-based
[3] = system: Plasmodium falciparum; test: Antiapicomplexan activity against chloroquine-resistant Plasmodium falciparum TM91-C235 assessed as growth inhibition after 72 hrs by MSF assay; type: functional, organism-based; details: TM91-C235, 72 h
Method in brief: (§1)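 P. falciparum D6 or TM91-C235, late-ring/early-trophozoite stage, cultured at 0.3% parasitemia and 2% hematocrit on predosed plates. Twelve two-fold dilutions spanned 0.5–10000 ng/ml final, in quadruplicate, with chloroquine control. Incubation 72 h at 37°C under 5% CO2/5% O2/90% N2. Lysis buffer with SYBR Green I (10x final) was added, then 24 h dark at room temperature. IC50 from fluorescence by sigmoidal variable-slope regression.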

[4] = system: Plasmodium falciparum; test: Antiapicomplexan activity against chloroquine-sensitive Plasmodium falciparum D6 assessed as growth inhibition after 72 hrs by MSF assay; type: functional, organism-based; details: D6, 72 h; method in brief: as §1
[5] = system: Toxoplasma gondii; test: Parasitocidal activity against Toxoplasma gondii RH tachyzoites expressing yellow fluorescent protein infected in HFF cells assessed as parasite growth inhibition at 1 uM administered for 25 days followed by compound wash out; type: functional, organism-based
Method in brief: (§2)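 RH-YFP tachyzoites in HFF cells given compound at 1 μM under one of four regimens: 4 days then removal; 10 days then removal; refreshed at day 4 and removed at day 10; or maintained throughout. Parasite growth was followed as YFP fluorescence over time.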

[6] = system: Toxoplasma gondii; test: Parasitocidal activity against Toxoplasma gondii RH tachyzoites expressing yellow fluorescent protein infected in HFF cells at 1 uM administered for 10 days followed by compound wash out measured after 11 to 25 days; type: functional, organism-based; method in brief: as §2
[7] = system: Toxoplasma gondii; test: Parasitocidal activity against Toxoplasma gondii RH tachyzoites expressing yellow fluorescent protein infected in HFF cells at 1 uM administered for 4 days followed by compound refreshment on day 4 and compound wash out on day 10 measured after 11 to 25 days; type: functional, organism-based; method in brief: as §2
[8] = system: Toxoplasma gondii; test: Parasitocidal activity against Toxoplasma gondii RH tachyzoites expressing yellow fluorescent protein infected in HFF cells at 1 uM administered for 4 days followed by compound wash out measured after 11 to 25 days; type: functional, organism-based; method in brief: as §2
[9] = system: HFF; test: Cytotoxicity against HFF cells assessed as survival by WST1 assay; type: cell-based; details: human
Method in brief: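 Confluent HFF cells were treated with compounds at the concentrations used in the challenge assays. On the final day WST-1 reagent was added, followed by 1 h incubation in the dark at 37°C and absorbance reading at 420 nm.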

[10] = system: Toxoplasma gondii; test: Antiapicomplexan activity against Toxoplasma gondii RH tachyzoites expressing yellow fluorescent protein infected in HFF cells after 72 hrs by fluorescence assay; type: functional, organism-based
Method in brief: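 Confluent HFF monolayers in IMDM-C (10% FBS) infected with 3,500 RH-YFP tachyzoites per well. Compounds were added 1 h later from 10 mM DMSO stocks, final DMSO ≤0.1%. Pyrimethamine/sulfadiazine and 0.1% DMSO served as controls. After 72 h YFP fluorescence was read (ex 514, em 540 nm, bottom optics), giving MIC50/MIC90 ranges. Plates held at 33°C or 37°C, 5% CO2.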

[11] = system: Toxoplasma gondii; test: Antiapicomplexan activity against Toxoplasma gondii TgGoatUS4 oocysts infected in HLA B07 transgenic mouse assessed as increase in survival at 25 to 100 mg/kg, po; type: functional, organism-based
Method in brief: (§3)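 Female B7 mice (~25 g), 5 per group, given 100 ME49 or TgGoatUS4 oocysts by oral gavage, plus 100 mg/kg (2.5 mg/mL) or 25 mg/kg ([…]) of test compound as 1.0 mL oral-gavage suspension. Vehicle DMSO 1.0%/PEG 400 5.0%/0.5% CMC 94.0%. Infected untreated and drug-only groups included. Mice observed daily and day of death recorded. Impression smears examined for tachyzoites.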

[12] = system: Mus musculus; test: Toxicity in HLA B07 transgenic mouse assessed as survival at 25 to 100 mg/kg, po administered for 9 days measured after day 10; type: organism-based; parameters: dose 25-100 mg/kg, route oral; details: in vivo, 216 h
[13] = system: Toxoplasma gondii; test: Antiapicomplexan activity against Toxoplasma gondii ME49 oocysts infected in HLA B07 transgenic mouse assessed as increase in survival at 25 to 100 mg/kg, po; type: functional, organism-based; method in brief: as §3
[14] = system: Plasmodium falciparum; test: Selectivity ratio of IC50 for chloroquine-resistant Plasmodium falciparum TM91-C235 to IC50 for chloroquine-sensitive Plasmodium falciparum D6; type: functional
[15] = system: Toxoplasma gondii; test: Antiapicomplexan activity against Toxoplasma gondii RH tachyzoites expressing yellow fluorescent protein infected in HFF cells assessed as parasite growth inhibition at 1 uM administered for 25 days followed by compound wash out; type: functional, organism-based
[16] = system: Toxoplasma gondii; test: Parasitostatic activity against Toxoplasma gondii RH tachyzoites expressing yellow fluorescent protein infected in HFF cells at 1 uM administered for 10 days followed by compound wash out measured on day 17; type: functional, organism-based
Method in brief: (§4)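 RH-YFP tachyzoites grown in HFF cells were exposed to 1 µM compound under set schedules: 4 days of treatment then removal, or 10 days of treatment then removal. Parasite burden was followed over time as YFP fluorescence (excitation 514 nm, emission 540 nm, bottom read) and compared with untreated infected controls.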

[17] = system: Toxoplasma gondii; test: Parasitostatic activity against Toxoplasma gondii RH tachyzoites expressing yellow fluorescent protein infected in HFF cells at 1 uM administered for 4 days followed by compound wash out measured on day 11 relative to untreated control; type: functional, organism-based; method in brief: as §4

SMILES | MIC50 [1] [µM] | MIC90 [1] [µM] | also measured
O=C(Nc1ccc(Cl)cc1F)c1cc(Cl)ccc1O | > 1 | 0.5 (≈ 0.15 µg/mL) | –
O=C(Nc1cccc(Cc2ccccc2)c1)c1cc(Cl)ccc1O | 0.75 (≈ 0.253 µg/mL) | 0.75 (≈ 0.253 µg/mL) | –
O=C(Nc1cccc(OC(C(F)(F)F)C(F)(F)F)c1)c1cc(Cl)ccc1O | > 1 | > 1 | –
COc1ccc(NC(=O)c2cc(Cl)ccc2O)cc1OC | > 1 | > 1 | –
O=C(Nc1cccc(Br)c1)c1cc(Cl)ccc1O | 0.5 (≈ 0.163 µg/mL) | 0.75 (≈ 0.245 µg/mL) | –
O=C(Nc1ccc2c(c1)OCCO2)c1cc(Cl)ccc1O | > 1 | > 1 | –
O=C(Nc1cc(C(F)(F)F)cc(C(F)(F)F)c1)c1cc(Cl)ccc1O [IMD-0354] | 0.016 (≈ 0.00614 µg/mL) | 0.125 (≈ 0.048 µg/mL) | growth inhibition (GI) [2]: Active; IC50 [3]: 1300 nM; IC50 [4]: 1400 nM; Activity [5]: Active; Activity [6]: Active; Activity [7]: Active; Activity [8]: Active; Activity [9]: > 1000 nM; IC50 [10]: 16 nM; IC90 [10]: 125 nM
COc1ccc(F)cc1C(=O)Nc1ccc([N+](=O)[O-])cc1Cl | > 1 | > 1 | –
C=Cc1cccc(NC(=O)c2cc(Cl)ccc2O)c1 | 0.25 (≈ 0.0684 µg/mL) | 0.75 (≈ 0.205 µg/mL) | –
CCc1cccc(NC(=O)c2cc(Cl)ccc2O)c1 | 0.25 (≈ 0.0689 µg/mL) | 0.5 (≈ 0.138 µg/mL) | –
COc1c(C)c2c(c(O)c1C/C=C(\C)CCC(=O)O)C(=O)OC2 | – | – | growth inhibition (GI) [2]: Active
CCOc1cccc(NC(=O)c2cc(F)ccc2O)c1 | > 1 | > 1 | –
COc1ccc(NC(=O)c2cc(Cl)ccc2O)c(OC)c1OC | > 1 | > 1 | –
O=C(Oc1ccc(Cl)cc1C(=O)Nc1ccc([N+](=O)[O-])cc1Cl)c1ccccc1 | 0.061 (≈ 0.0263 µg/mL) | 0.125 (≈ 0.0539 µg/mL) | growth inhibition (GI) [2]: Active; IC50 [3]: 690 nM; IC50 [4]: 770 nM; Activity [5]: Active; Activity [6]: Active; Activity [7]: Active; Activity [8]: Active; Activity [9]: > 1000 nM; IC50 [10]: 61 nM; IC90 [10]: 125 nM
CC(C)Oc1cccc(NC(=O)c2cc(Cl)ccc2O)c1 | > 1 | > 1 | –
O=C(Nc1cccc(Cl)c1)c1cc(I)cc(I)c1O | > 1 | > 1 | –
C#Cc1cccc(NC(=O)c2cc(Cl)ccc2O)c1 | > 1 | > 1 | –
CN(CC(=O)NN)C(=O)Oc1ccc(Cl)cc1C(=O)Nc1cc(C(F)(F)F)cc(C(F)(F)F)c1.Cl | 0.125 | 0.125 | growth inhibition (GI) [2]: Active; Activity [11]: Active; Activity [12]: Non-toxic; Activity [9]: > 1000 nM; IC50 [10]: 125 nM; IC90 [10]: 125 nM
CN1CCN(C(=O)Oc2ccc(Cl)cc2C(=O)Nc2ccc([N+](=O)[O-])cc2Cl)CC1 | 0.5 (≈ 0.227 µg/mL) | 0.75 (≈ 0.34 µg/mL) | –
Cc1cc(C)cc(NC(=O)c2cc(Cl)ccc2O)c1 | > 1 | > 1 | –
O=c1[nH]c(=O)c2nc[nH]c2[nH]1 | – | – | growth inhibition (GI) [2]: Active

SMILES | MIC50 [1] [µM] | MIC90 [1] [µM] | also measured
O=C(Nc1cccc(Oc2ccccc2)c1)c1cc(Cl)ccc1O | > 1 | > 1 | –
C#Cc1cc(NC(=O)c2cc(Cl)ccc2O)ccc1F | > 1 | > 1 | –
O=C(Nc1cccc(F)c1)c1cc(Cl)ccc1O | 0.5 (≈ 0.133 µg/mL) | 0.75 (≈ 0.199 µg/mL) | –
N#Cc1ccc(Cl)c(NC(=O)c2cc(Cl)ccc2O)c1 | 0.5 (≈ 0.154 µg/mL) | 0.75 (≈ 0.23 µg/mL) | –
O=C(Nc1cc(Cl)cc(Cl)c1)c1cc(Cl)ccc1O | 0.25 (≈ 0.0791 µg/mL) | 0.25 (≈ 0.0791 µg/mL) | –
O=C(Nc1ccc([N+](=O)[O-])cc1Cl)c1ccccc1O | > 1 | > 1 | –
COC(=O)[C@@H]1CCCN1C(=O)Oc1ccc(Cl)cc1C(=O)Nc1ccc([N+](=O)[O-])cc1Cl | > 1 | > 1 | –
Nc1ccc(NC(=O)c2cc(Cl)ccc2O)c(Cl)c1 | > 1 | > 1 | –
COc1ccc(F)cc1C(=O)Nc1ccc([N+](=O)[O-])cc1F | > 1 | > 1 | –
N#Cc1cccc(NC(=O)c2cc(Cl)ccc2O)c1 | > 1 | > 1 | –
O=C(Nc1ccc([N+](=O)[O-])cc1Cl)c1cc(Cl)ccc1O [NICLOSAMIDE] | 0.2 (≈ 0.0654 µg/mL) | 0.2 (≈ 0.0654 µg/mL) | –
COc1ccc(C)c(NC(=O)c2cc(Cl)ccc2O)c1 | > 1 | > 1 | –
O=C(Nc1cccc(C(F)(F)F)c1)c1cc(Cl)ccc1O | 0.25 (≈ 0.0789 µg/mL) | 0.25 (≈ 0.0789 µg/mL) | –
Cc1ccc(O)c(C(=O)Nc2ccc([N+](=O)[O-])cc2Cl)c1 | 0.25 (≈ 0.0767 µg/mL) | 0.25 (≈ 0.0767 µg/mL) | –
CN(CC(=O)NN)C(=O)Oc1ccc(Cl)cc1C(=O)Nc1ccc([N+](=O)[O-])cc1Cl.Cl | 0.016 | 0.125 | Activity [13]: Active; Activity [12]: Non-toxic; IC50 [3]: 2700 nM; Activity [6]: Active; Activity [7]: Active; Activity [9]: > 1000 nM; IC50 [10]: 16 nM; IC90 [10]: 125 nM
CCOc1cccc(NC(=O)c2cc(Cl)ccc2O)c1 | > 1 | > 1 | –
O=C(Nc1ccc([N+](=O)[O-])cc1Cl)c1cc(Cl)ccc1OC(=O)N1CCOCC1 | > 1 | > 1 | –
Cc1cccc(NC(=O)c2cc(Cl)ccc2O)c1 | > 1 | > 1 | –
CC(C)(C)c1cccc(NC(=O)c2cc(Cl)ccc2O)c1 | 0.008 (≈ 0.00243 µg/mL) | 0.016 (≈ 0.00486 µg/mL) | growth inhibition (GI) [2]: Active; Ratio IC50 [14]: 2; IC50 [3]: > 6500 nM; IC50 [4]: 3100 nM; growth inhibition (GI) [15]: Active; Activity [16]: inactive; Activity [17]: inactive; Activity [9]: > 1000 nM; IC50 [10]: 8 nM; IC90 [10]: 16 nM
O=C(Nc1cc(F)cc(F)c1)c1cc(Cl)ccc1O | > 1 | > 1 | –
